Source: PubChem BioAssay
CRFBP-R2 agonist = agonists of human CRF-binding protein/CRF-R2 receptor complex; HEK293 CRF-R2/CRF-BP, calcium dye fluorescence (FLIPR); percent of saturating CRF peptide response; activation, % at 13.2 µM; 350,000 compounds, 0.46% hits;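 active = activation of at least 50%, plus an integration ratio under a set limit after plate pattern correction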;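 note: plate controls were neutral control wells without compound for no effect and CRF at EC100 for full effect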
Tn6 DDE FP = DD(E)-Tn6 binding inhibition, primary FP screen | Fibrin DD(E) TRITC-Tn6 fluorescence polarization displacement | 370,000 compounds, 0.21% hits | AID 720509 | inhibition, % at 8.3 µM;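 active = inhibition above a per-campaign cutoff: mean of compounds within control limits plus 3 SD, cut at about 15% in these data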;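 note: 0% = median of all compound wells on the plate and 100% = blocking peptide control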
Target sequence (P02675 whole entry, looked up): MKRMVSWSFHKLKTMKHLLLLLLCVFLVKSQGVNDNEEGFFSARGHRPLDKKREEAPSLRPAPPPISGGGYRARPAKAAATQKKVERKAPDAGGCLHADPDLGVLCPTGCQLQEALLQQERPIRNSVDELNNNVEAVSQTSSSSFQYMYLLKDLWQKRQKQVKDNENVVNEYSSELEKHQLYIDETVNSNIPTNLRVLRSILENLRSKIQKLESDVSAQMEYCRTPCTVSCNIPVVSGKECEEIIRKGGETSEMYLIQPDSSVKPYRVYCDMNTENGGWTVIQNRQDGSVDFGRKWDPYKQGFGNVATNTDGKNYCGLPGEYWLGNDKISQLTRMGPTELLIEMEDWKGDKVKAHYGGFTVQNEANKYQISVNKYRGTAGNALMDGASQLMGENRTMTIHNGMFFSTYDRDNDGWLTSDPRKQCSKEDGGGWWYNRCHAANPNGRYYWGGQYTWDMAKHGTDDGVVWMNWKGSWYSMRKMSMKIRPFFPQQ
Tn7 DDE FP = inhibitors of Tn7 peptide binding to human fibrin DD(E); P02675; FP displacement of FITC-Tn7 peptide from fibrin DD(E); 0% = median of compound wells per plate; inhibition, % at 8.3 µM; 370,000 compounds, 0.13% hits;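 active = inhibition above the mean of compounds falling within the control limits plus 3 SD of them, cut at about 14% in these data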;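 note: 0% = plate median of compound wells and 100% = 10 µM Aha-Tn7 peptide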
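Measure: % inhibition scaled between sample-field median and high-control FP; Test system: human fibrin DD(E); Quantity: 2 µM final DD(E) protein; Doses: one dose, 8.3 µM nominal; Schedule: compound with protein 10 min, then 3 h after probe, room temperature; Detection: fluorescence polarization; Medium: Tris buffer with calcium and detergent, pH 7.8.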
CRFBP-R2 block = blocks CRF-induced signaling of the CRF-BP/CRF-R2 complex. 350,000 compounds, 0.59% hits. AID 588475. HEK293 CRF-R2/CRF-BP, CRF-induced calcium fluorescence. inhibition, % at 11.8 µM;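 active = inhibition of the ligand-induced calcium signal above about 50% at the single tested concentration, limit read from the data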
Active calls of the source: *. Only some compounds are listed: those with a hit (about 1.2% of all), similar ones and a draw of the others.

Nn1c(SCC(=O)N2CCOCC2)nnc1-c1cc(-c2ccc(Cl)cc2)n[nH]1 was read as Tn6 DDE FP 2.3 and Tn7 DDE FP -3.8.
`O=C(COc1ccc(/C=N/NC(=O)c2ccccc2)cc1)Nc1ccc([N+](=O)[O-])cc1` gave CRFBP-R2 agonist 0.0, Tn6 DDE FP 1.2, Tn7 DDE FP 5.3 and CRFBP-R2 block -6.0.
Screening CC(C)(C)c1ccc(C(=O)NCc2ccc(Cl)cc2)cc1 returned CRFBP-R2 agonist -0.7, Tn6 DDE FP 1.0, Tn7 DDE FP -1.4 and CRFBP-R2 block -5.3.
O=S(=O)(NC1CCCCC1N1CCN(c2ccccc2F)CC1)c1ccc(Cl)cc1 (stereo not drawn) was read as CRFBP-R2 agonist 93.5*, Tn6 DDE FP -2.2, Tn7 DDE FP 3.5 and CRFBP-R2 block -65.7.
`COC(=O)[C@]12C[C@H](CC(=O)N3CCCCC3)C(=O)N(Cc3cccc4ccccc34)C1=C[C@H](C1CCCC1)O[C@@H]2C` gave Tn6 DDE FP 3.7 and Tn7 DDE FP 4.6.
For O=C1C2C3C=CC(C3)C2C(=O)N1CCCO (stereo not drawn) the results were CRFBP-R2 agonist 0.4, Tn6 DDE FP -3.5, Tn7 DDE FP 6.2 and CRFBP-R2 block 69.4*.
Screening O=C(CCCCCN1C(=O)C2C3C=CC(C3)C2C1=O)Nc1ccc2ncccc2c1 (stereo not drawn) returned Tn6 DDE FP 5.2 and Tn7 DDE FP -2.4.
`O=C1Nc2ccccc2N(O)N1c1cc(-c2cccc(Cl)c2)no1` gave CRFBP-R2 agonist 49.2, Tn6 DDE FP 12.2, Tn7 DDE FP 10.6 and CRFBP-R2 block 50.1*.
COC(=O)c1cn(-c2ccc(-c3noc4c3C(=O)N(CC(=O)N3CCOCC3)CC4)cc2)nn1 was read as Tn6 DDE FP 0.6 and Tn7 DDE FP -0.7.
`Cc1nn(-c2ccccc2)c2nc(C(F)(F)F)[nH]c(=O)c12` gave CRFBP-R2 agonist -0.8, Tn6 DDE FP 2.7, Tn7 DDE FP 0.9 and CRFBP-R2 block 28.4.
N#Cc1ccc(CSC2=NCCN2)cc1 was read as CRFBP-R2 agonist -1.2, Tn6 DDE FP -5.5, Tn7 DDE FP -1.0 and CRFBP-R2 block 103.8*.
`CCOC(=O)Nc1ccc2c(c1)C(=NNC(=S)NC)c1ccccc1-2` gave CRFBP-R2 agonist 0.3, Tn6 DDE FP 2.4, Tn7 DDE FP 14.9* and CRFBP-R2 block -27.6.
For CC(C)=C(NC(=O)c1ccccc1)C(=O)N1CCOCC1 the results were CRFBP-R2 agonist -0.4, Tn6 DDE FP 2.9, Tn7 DDE FP -2.6 and CRFBP-R2 block 4.6.
For CC1=CC(C)(C)N(C(=O)c2ccccc2)c2ccc(C)cc21 the results were CRFBP-R2 agonist 67.2*, Tn6 DDE FP -0.4, Tn7 DDE FP 2.7 and CRFBP-R2 block -49.5.
For CCCN1C(=O)c2ccccc2NC1c1ccc(OC)c(CSc2ccccn2)c1 (stereo not drawn) the results were CRFBP-R2 agonist -1.8, Tn6 DDE FP 5.8, Tn7 DDE FP 4.1 and CRFBP-R2 block 50.5*.
CCCCN1CC(COCc2ccccc2)Oc2cccc(OCCN3C(=O)[C@@H]4[C@H](C3=O)C3C=C[C@H]4C3)c2S1(=O)=O (stereo partly drawn) was read as CRFBP-R2 agonist 171.6*, Tn6 DDE FP -1.4, Tn7 DDE FP -7.3 and CRFBP-R2 block -178.4.
For C=CCN1C(=O)c2cccc3c(Br)ccc(c23)C1=O the results were CRFBP-R2 agonist 2.9, Tn6 DDE FP 0.0, Tn7 DDE FP 2.4 and CRFBP-R2 block 6.1.
CCn1c(CCNC(=O)c2ccc(OC)cc2)nnc1SCc1ccc(Cl)c(Cl)c1 was read as CRFBP-R2 agonist 135.8*, Tn6 DDE FP -7.4, Tn7 DDE FP -11.2 and CRFBP-R2 block -149.7.
Screening COc1ccc(N=Cc2c(O)n(-c3cccc(C)n3)c(=O)c3ccccc23)c(OC)c1 returned CRFBP-R2 agonist 72.5*, Tn6 DDE FP -0.3, Tn7 DDE FP -2.9 and CRFBP-R2 block -48.5.
COc1ccccc1NC(=O)CN1C(=O)C(C)Oc2ccccc21 (stereo not drawn) was read as CRFBP-R2 agonist -5.2, Tn6 DDE FP 2.3, Tn7 DDE FP 1.2 and CRFBP-R2 block 22.7.
For CC(=O)Nc1ccc(C=NNc2ccc([N+](=O)[O-])cc2S(=O)(=O)Nc2ccccc2C(=O)O)cc1 the results were CRFBP-R2 agonist 2.4, Tn6 DDE FP 8.2, Tn7 DDE FP -2.0 and CRFBP-R2 block 5.2.
`Oc1[nH]c2ccccc2c1N=Nc1ccccc1F` gave CRFBP-R2 agonist 145.0*, Tn6 DDE FP -4.3, Tn7 DDE FP -5.0 and CRFBP-R2 block -76.7.
For O=C(CCn1c2c(c3ccccc31)CCCC2)NNC(=O)c1ccccc1C(=O)O the results were CRFBP-R2 agonist 55.5* and CRFBP-R2 block -9.0.
For CC[C@@H](CCC1CCCCC1)CN(c1ccccc1)S(C)(=O)=O the results were Tn6 DDE FP -6.9 and Tn7 DDE FP 2.2.
COc1ccccc1-c1ccc(SCc2cccc(F)c2)nn1 was read as CRFBP-R2 agonist 0.0, Tn6 DDE FP 8.7, Tn7 DDE FP 6.9 and CRFBP-R2 block 53.4*.
Screening O=S(=O)(NCc1ccccc1)NCc1ccccc1 returned CRFBP-R2 agonist 1.0, Tn6 DDE FP 4.4, Tn7 DDE FP 2.4 and CRFBP-R2 block 14.6.
Screening CN1CC=C2C(C#N)=C(N)C(C#N)(C#N)C(CCc3ccccc3)C2C1 (stereo not drawn) returned CRFBP-R2 agonist 59.4* and CRFBP-R2 block -58.5.
Cc1ccc(C(=O)N/C(=C\c2cn(C)c3ccccc23)C(=O)NCCN2CCOCC2)cc1 was read as CRFBP-R2 agonist -0.3, Tn6 DDE FP 7.0, Tn7 DDE FP 0.0 and CRFBP-R2 block 3.3.
For Cc1ccc(NS(=O)(=O)c2cccc3nsnc23)cc1 the results were CRFBP-R2 agonist -0.6, Tn6 DDE FP 9.9, Tn7 DDE FP 3.4 and CRFBP-R2 block 75.2*.
Screening COc1ccc(S(=O)(=O)Nc2c(C)n(C)n(-c3ccccc3)c2=O)cc1C(=O)O returned CRFBP-R2 agonist 1.9, Tn6 DDE FP -0.5, Tn7 DDE FP 0.9 and CRFBP-R2 block 51.4*.
O=C1c2cccc3c(N4CCCCC4)ccc(c23)C(=O)N1c1cccc(O)c1 was read as CRFBP-R2 agonist 161.4*, Tn6 DDE FP 8.3, Tn7 DDE FP -1.4 and CRFBP-R2 block -131.8.
Cc1cc(C(=O)CN2C(=O)NC3(CCCC3)C2=O)c(C)n1-c1ccc2c(c1)OCO2 was read as CRFBP-R2 agonist 0.8, Tn6 DDE FP 0.4, Tn7 DDE FP 1.4 and CRFBP-R2 block 35.5.
For CC(C)Oc1ccc(/C=N/NC(=O)C(CSCc2ccccc2)NC(=O)c2ccc([N+](=O)[O-])cc2)cc1 (stereo not drawn) the results were CRFBP-R2 agonist 104.1* and CRFBP-R2 block -46.3.
For CC(=O)C1=C(C)N(Cc2ccc(F)cc2)C(=S)NC1c1ccc(Cl)cc1 (stereo not drawn) the results were Tn6 DDE FP 0.3 and Tn7 DDE FP 5.3.
For O=S(=O)(CC1NCc2cc(F)ccc21)NCc1ccccc1 (stereo not drawn) the results were Tn6 DDE FP 6.4 and Tn7 DDE FP 1.7.
